Measured values taken from ChEMBL document CHEMBL4118256, “Second Generation of Mannich Base-Type Derivatives with in Vivo Activity against Trypanosoma cruzi” (J Med Chem, 2018).
Calls of active or inactive are those of the source. The calls are words filed in the database; no cut-off is given here.

Key:
Trypanosoma cruzi [1] = assay: (§1) Antitrypanosomal activity against Trypanosoma cruzi MHOM/Pe/2011/Arequipa DTU 5 trypamastigotes infected in Balb/c mouse assessed as reduction in parasitaemia reactivation in bone marrow tissue at 100 mg/kg, po pretreated once daily for 5 consecutive days starting from day 75 post infection followed by cyclophosphamide-induced immunosuppression on day 100 post infection every 4 days for a maximum of 3 doses measured on day 127 post infection by PCR method; type: functional; parameters: scale not given: the % may be the effect or the level left
How it was run: (§2)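 Necropsy on day 127 pi after oral treatment and cyclophosphamide immunosuppression. Tissue DNA was amplified by PCR targeting the ~300 bp T. cruzi SOD gene, 200 nM each primer, 30 cycles with 55.5 °C annealing. Products run on 2 % agarose; positive organs counted out of six mice.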

Mus musculus [2] = assay: (§3) Hepatotoxicity in Balb/c mouse infected with Trypanosoma cruzi MHOM/Pe/2011/Arequipa DTU 5 trypamastigotes assessed as change in alkaline phosphatase level at […], po once daily for 5 consecutive days starting from day 75 post infection measured on day 81 post infection by biochemical analysis relative to control; type: toxicity, organism-based; conditions: in vivo
How it was run: (§4)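 Serum clinical chemistry in Arequipa-infected female BALB/c mice. Oral 20 mg·kg-1 per day for 5 days, started day 10 or day 75 pi. Samples taken at day 16 pi or day 81 pi, and on necropsy day. Markers: CK-MB and LDH (U/L), AST, ALT and alkaline phosphatase (U/L), total bilirubin. Results scored relative to infected untreated controls; uninfected reference n = 15.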

Trypanosoma cruzi [3] = assay: as §1, with “muscle” for “bone marrow”; type: functional; parameters: scale not given: the % may be the effect or the level left
Trypanosoma cruzi [4] = assay: as §1, with “adipose” for “bone marrow”; type: functional; parameters: scale not given: the % may be the effect or the level left; how it was run: as §2
Mus musculus [5] = assay: (§5) Cardiotoxicity in Balb/c mouse infected with Trypanosoma cruzi MHOM/Pe/2011/Arequipa DTU 5 trypamastigotes assessed as change in ratio of creatine kinase in muscle to brain at 20 mg/kg, po once daily for 5 consecutive days starting from day 75 post infection measured on day 127 post infection by biochemical analysis relative to control; type: toxicity, organism-based; conditions: in vivo; how it was run: as §4
Trypanosoma cruzi [6] = assay: Antitrypanosomal activity against Trypanosoma cruzi MHOM/Pe/2011/Arequipa DTU 5 trypamastigotes infected in Balb/c mouse assessed as reduction in parasitaemia level at 20 mg/kg, po once daily for 5 consecutive days starting from day 10 post infection measured on day 47 post infection by Neubauer chamber method; type: functional, organism-based
How it was run: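 Six female BALB/c mice per group, infected i.p. with 5 x 10^5 Arequipa bloodstream trypomastigotes in PBS. Oral dosing once daily for 5 days from day 10 pi, 20 mg·kg-1 per day in aqueous 5 % DMSO/0.5 % HPMC, vehicle to controls. Blood trypomastigotes counted in a Neubauer chamber (parasites·mL-1); means ± SD.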

Trypanosoma cruzi [7] = assay: (§6) Antitrypanosomal activity against Trypanosoma cruzi MHOM/Pe/2011/Arequipa DTU 5 trypamastigotes infected in Balb/c mouse assessed as reduction in parasitaemia reactivation at 20 mg/kg, po pretreated once daily for 5 consecutive days starting from day 10 post infection followed by cyclophosphamide-induced immunosuppression on day 100 post infection every 4 days for a maximum of 3 doses measured up to 1 week post immunosuppression by Neubauer chamber method; type: functional; parameters: scale not given: the % may be the effect or the level left
How it was run: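 Female BALB/c mice (8-10 weeks, 20-25 g), groups of six, infected i.p. with 5 x 10^5 bloodstream trypomastigotes in 0.2 mL PBS; oral dosing 20 mg·kg-1 per day for 5 days in 5% DMSO/0.5% HPMC vehicle. After day 100 pi, cyclophosphamide 200 mg·kg-1 i.p. every 4 days, up to three doses. Within 1 week after the last dose, fresh-blood bloodstream trypomastigotes counted in a Neubauer chamber. Reactivation expressed relative to untreated infected controls.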

Mus musculus [8] = assay: (§7) Hepatotoxicity in Balb/c mouse infected with Trypanosoma cruzi MHOM/Pe/2011/Arequipa DTU 5 trypamastigotes assessed as increase in total bilirubin level at 20 mg/kg, po once daily for 5 consecutive days starting from day 75 post infection measured on day 127 post infection by biochemical analysis relative to control; type: toxicity, organism-based; conditions: in vivo
Mus musculus [9] = assay: as §7, with “change” for “increase”, “ratio of serum ALT to GPT” for “total bilirubin”; type: toxicity, organism-based; conditions: in vivo; how it was run: as §4
Trypanosoma cruzi [10] = assay: as §6, with “in Ig-G level in serum” for “in parasitaemia reactivation”, “measured on day 127” for “measured up to 1 week”, “post infection” for “post immunosuppression”, “by ELISA” for “by Neubauer chamber method”; type: functional, organism-based
How it was run: (§8)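 Female BALB/c mice (8-10 weeks, 20-25 g), six per group, infected i.p. with 5 x 10^5 Arequipa bloodstream trypomastigotes. Compound was given orally once daily for 5 days from day 10 or day 75 pi, at 20 mg·kg-1 per day in 5 % DMSO/0.5 % HPMC. Anti-T. cruzi IgG in serum was measured by ELISA with Fe-SOD antigen, read as OD 490 nm.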

Trypanosoma cruzi [11] = assay: Antitrypanosomal activity against Trypanosoma cruzi MHOM/Pe/2011/Arequipa DTU 5 trypamastigotes infected in Balb/c mouse assessed as reduction in Ig-G level in serum at 20 mg/kg, po once daily for 5 consecutive days starting from day 10 post infection measured on day 100 post infection by ELISA; type: functional, organism-based; how it was run: as §8
Trypanosoma cruzi [12] = assay: as §1, with “in lung” for “in bone marrow”, “at 20” for “at 100”, “day 10” for “day 75”; type: functional; parameters: scale not given: the % may be the effect or the level left; how it was run: as §2
Mus musculus [13] = assay: Toxicity in Balb/c mouse assessed as reduction in body mass at 20 mg/kg, po once daily for 5 consecutive days starting from day 10 post infection relative to control; type: organism-based; parameters: scale not given: the % may be the effect or the level left; conditions: in vivo
Trypanosoma cruzi [14] = assay: as §1, with “at 20” for “at 100”, “day 10” for “day 75”; type: functional; parameters: scale not given: the % may be the effect or the level left; how it was run: as §2
Mus musculus [15] = assay: as §7, with “Cardiotoxicity” for “Hepatotoxicity”, “decrease” for “increase”, “serum LDH” for “total bilirubin”; type: toxicity, organism-based; parameters: scale not given: the % may be the effect or the level left; conditions: in vivo; how it was run: as §4
Mus musculus [16] = assay: as §5, with “decrease” for “change”, “81” for “127”; type: toxicity, organism-based; parameters: scale not given: the % may be the effect or the level left; conditions: in vivo; how it was run: as §4
Mus musculus [17] = assay: as §7, with “Nephrotoxicity in” for “Hepatotoxicity in”, “in urea” for “in total bilirubin”, “level in serum” for “level”, “at […]” for “at 20”, “day 81” for “day 127”; type: toxicity, organism-based; conditions: in vivo
Trypanosoma cruzi [18] = assay: Antitrypanosomal activity against Trypanosoma cruzi MHOM/Pe/2011/Arequipa DTU 5 epimastigotes assessed as effect on parasite glycerol pathway by measuring increase in glycerol excretion at IC25 after 72 hrs by 1H NMR method; type: functional, organism-based
How it was run: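 Arequipa epimastigotes exposed at IC25 for 72 h alongside an untreated control. Excreted catabolites were analysed by 1H NMR, and each peak is reported as % variation versus the control. Three separate determinations.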

Mus musculus [19] = assay: as §7, with “in ratio of serum AST to GOT” for “in total bilirubin”, “at […]” for “at 20”, “day 81” for “day 127”; type: toxicity, organism-based; conditions: in vivo
Mus musculus [20] = assay: as §7, with “Nephrotoxicity in” for “Hepatotoxicity in”, “as decrease” for “as increase”, “in uric acid” for “in total bilirubin”, “level in serum” for “level”, “at […]” for “at 20”; type: toxicity, organism-based; parameters: scale not given: the % may be the effect or the level left; conditions: in vivo
Mus musculus [21] = assay: as §3, with “10” for “75”, “16” for “81”; type: toxicity, organism-based; conditions: in vivo; how it was run: as §4

COc1ccc(C(=O)CCN2CCN(c3ccc(Cl)cc3)CC2)cc1
Activity (Trypanosoma cruzi [1]): 78% | Activity (Mus musculus [2]): < 10% | Activity (Trypanosoma cruzi [3]): 78% | Activity (Trypanosoma cruzi [4]): 78%

O=C(Cn1ccnc1[N+](=O)[O-])NCc1ccccc1 [BENZNIDAZOLE]
Activity (Mus musculus [5]): < 10% | Activity (Trypanosoma cruzi [6]): inactive | Activity (Trypanosoma cruzi [7]): 75% | Activity (Mus musculus [8]): <= 20% | Activity (Mus musculus [9]): < 10% | Activity (Trypanosoma cruzi [10]): Active | Activity (Trypanosoma cruzi [11]): Active | Activity (Trypanosoma cruzi [12]): 33% | Activity (Mus musculus [13]): > 10% | Activity (Trypanosoma cruzi [14]): 33% | Activity (Mus musculus [15]): <= 20% | Activity (Mus musculus [16]): <= 10%

COc1ccc(C(=O)CCN2CCN(c3ccc(F)cc3)CC2)cc1
Activity (Mus musculus [17]): <= 30% | Activity (Trypanosoma cruzi [18]): Active

COc1ccc(C(=O)CCN2CCN(c3ccc([N+](=O)[O-])cc3)CC2)cc1
Activity (Mus musculus [19]): <= 30% | Activity (Mus musculus [20]): <= 30% | Activity (Mus musculus [21]): < 10%
